From PubChem BioAssay
Arrestin-AP2 inh = inhibitors of beta-arrestin/AP2 binding, primary screen, biochemical, GPCR trafficking, flow cytometry; hit rate 0.31% among 340,000; FITC-arrestin peptide / GST-AP2 beads; AP2 beta2 appendage carries R879A mutation; beta-arrestin 1 C-terminal peptide binding to AP2 beta2-adaptin appendage (human); inhibition, % at 10 µM; AID 504490, 2011;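 active means inhibition above a set limit, near 3 SD of compounds lacking own fluorescence, cut at about 54% in these data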;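 further: plate controls were DMSO wells for no effect and 5 µM unlabelled arrestin peptide for full effect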
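System: GST-AP2 R879A glutathione beads | Also added: FITC-arrestin peptide, 50 nM | Times: 12 min plus 1 h, RT | Signal: Bead flow cytometry, FITC channel | Buffer or medium: PBS with 0.05% Tween 20 and 0.1% BSA | Read-out basis: Percent drop in bead-associated FITC signal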
ATG4B inh = ATG4B protease inhibitors, primary screen, biochemical, fluorescence, uHTS | ATG4B cleavage of LC3-PLA2, NBD-HPC fluorescence, 1 h | inhibition, % at 8.33 µM | hit rate 0.51% among 340,000; in the data active means inhibition above about 40%
NRP1-CendR mod = modulators of CendR peptide binding to NRP-1, primary screen, biochemical, fluorescence polarization, uHTS; inhibition, % at 25 µM; FAM-RPARPAR peptide binding to NRP-1; hit rate 0.85% among 360,000;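 active means inhibition or corrected inhibition above about 18%, plus a signal ratio from 0.5 to 1.5, limit read from the data, passing the limit was not always enough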
Myeloid diff MLP = induction of myeloid progenitor differentiation, primary screen, cell-based, flow cytometry, MLPCN library | ER-HoxA9 myeloid progenitors, lysozyme-GFP differentiation | calls only at 10 µM | hit rate 1% among 360,000;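 active means normalized GFP-positive differentiation at or above the plate's own cutoff, the solvent-only control mean plus 3 SD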;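 further: cells exposed to compound for four days before flow analysis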
Exocytosis inh = LAMP-1 surface exposure blockers, TALL-104 cells – cell-based, flow cytometry, MLPCN library, primary screen. TALL-104 LAMP-1 surface exposure; cells stimulated with thapsigargin and PMA. inhibition, % at 10 µM. hit rate 0.66% among 360,000. AID 651702, 2012;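 active means inhibition above about 55%, limit read from the data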
ABCB6 inh MLPCN = ABCB6 transporter inhibitors, primary screen, K562-ABCB6 cells, flow cytometry, MLPCN library | AID 602162, 2011 | K562-ABCB6 porphyrin accumulation, 1 h; stronger effect = lower value | fluorescence ratio to DMSO, % at 10 µM | ATP-binding cassette sub-family B member 6 (Homo sapiens), Q9NP58 | hit rate 0.19% among 360,000;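 active means fluorescence ratio to DMSO below 75%, the collection mean minus 3 SD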;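 further: signal is porphyrin accumulated inside mitochondria; 100% equals median channel fluorescence of DMSO control wells; lower ratio means ABCB6 inhibition with less porphyrin fluorescence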
Myeloid diff CP1 = inducers of myeloid progenitor differentiation, confirmation, cell-based, GFP/Mac1 flow cytometry, cherry pick 01. calls only. ER-HoxA9 myeloid progenitors, GFP/Mac1 double-positive flow. shares compounds with Myeloid diff MLP. hit rate 2% among 2,300;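 active means share of green or green-and-red cells above 9 and 9% in run 1 or 4 and 3% in run 2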
GFP autofluor = compound fluorescence in myeloid differentiation counter-screen | shares compounds with Myeloid diff MLP | ER-HoxA9 myeloid progenitors, no estrogen, GFP autofluorescence flow cytometry; vehicle wells 0%, positive control 100% | fluorescence response, % (test concentration not listed) | hit rate 7.4% among 2,300;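 active means over 5% cells positive for green fluorescent reporter, or over 2% positive for both it and APC stain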;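 further: range taken on the double positive population between DMSO and positive control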
* marks the source's active call; other numbers are inactive results; i = inactive; . = not tested or not shown; + = active, no number. This is a sample that favours compounds with a hit; in the whole collection about 3.3% have one here.

SMILES	Arrestin-AP2 inh	ATG4B inh	NRP1-CendR mod	Myeloid diff MLP	Exocytosis inh	ABCB6 inh MLPCN	Myeloid diff CP1	GFP autofluor
O=C(CCN=C1NS(=O)(=O)c2ccccc21)OCC(=O)c1ccccc1Cl	34	-1	8	i	3	98	.	.
CN(C)S(=O)(=O)c1cccc(NC(=O)COC(=O)CCc2nc3ccccc3s2)c1	5	-14	-4	i	0	93	i	2
CNC[C@H](CC1CCCCC1)NC[C@H](CO)NCCc1cccc(C(F)(F)F)c1	3	1	4	+	-13	97	i	5
CC(=O)Nc1ccc(-c2ccnc3c2CC(C)(C(=O)NCCC(F)(F)F)O3)cc1 (centres undefined)	.	.	5	i	-4	95	.	.
COc1ccc(CCNC(=O)COc2ncnc3cc([N+](=O)[O-])ccc23)cc1	5	0	14	i	-4	102	.	.
CCC(CO)n1c(SCc2cc(=O)oc3cc(C)ccc23)nc2ccccc2c1=O (centres undefined)	0	-9	-8	i	3	86	+	1
Cc1ccc(C)c2[nH]c(=O)c(C(c3nnnn3C(C)(C)C)N3CC=C(c4ccc(F)cc4)CC3)cc12 (centres undefined)	-11	5	-10	+	-5	96	i	1
Oc1ccc2ccccc2c1C=NC1CCCCC1	33	11	-1	i	6	110	.	.
C[C@@]12C(=O)N(c3cccc(F)c3)C(=O)N1[C@H](c1ccc(Cl)cc1)[C@@H]1C(=O)N(C3CCCCC3)C(=O)[C@@H]12	32	-16	8	i	1	94	.	.
Cc1cc(C(=O)COC(=O)c2ccc(NC(=O)CC#N)cc2)c(C)n1CCc1ccc(F)cc1	-16	-53	-41	i	1	93	i	3
O=C(c1ccc(S(=O)(=O)N2CCOCC2)cc1)N1CCN(c2ccc(F)cc2)CC1	23	-1	2	i	-2	103	i	0
CN(C)c1ccc(/C=C2\Oc3ccc(C#Cc4cccc(N)c4)cc3C2=O)cc1	-7	-6	148	i	0	478	i	98*
CC(=O)c1c(NC(=O)c2ccccc2)[nH]c(-c2ccccc2)nc1=S	42	2	-4	+	-3	114	i	4.9*
CCOC(=O)Cc1csc(NS(C)(=O)=O)n1	10	4	13	i	3	96	i	0
O=C1CS(=O)(=O)N(Cc2cccc(F)c2)c2ccc(Br)cc21	-5	7	5	i	-6	113	.	.
COc1ccc(NC(=S)N2CCN(C(c3ccccc3)c3ccccc3)CC2)c(OC)c1	-4	1	3	i	1	99	.	.
O=C(NC(=S)NCCN1CCOCC1)c1cccc(Cl)c1	15	-7	-2	i	5	88	i	0
Cc1ccc(-n2nc(-c3ccccc3)cc2Nc2ccccc2N)cc1	4	-2	1	i	-1	99	.	.
Cc1ccccc1NC(=S)NCc1cccn1C	13	-10	13	i	-6	107	.	.
O=C(O)CC12CC3CC(C1)CC(n1ncc(NCc4ccco4)c(Cl)c1=O)(C3)C2	0	-8	-8	i	-7	122	.	.
O=S(=O)(NCc1ccco1)c1ccc2c(c1)Cc1ccccc1-2	-3	-3	-6	i	-1	102	i	0
Cc1ccc(C(=O)C[n+]2cccc3ccccc32)cc1	-2	-1	-24	+	-3	716	i	1
CCCCNC(=O)CCc1nc2cccnc2n1Cc1ccccc1	-8	0	-2	+	-6	107	i	0
Cc1c(C(=O)N2CCC(C)CC2)oc2ccc3c(c12)C(O)CC1(CCCCC1)O3 (centres undefined)	-13	-1	10	+	-4	98	i	1
O=C(Nc1cccc2ccccc12)C1CCN(C(=O)Cc2ccccc2)CC1	6	-1	-6	.	-1	121	i	0
SMILES	Arrestin-AP2 inh	ATG4B inh	NRP1-CendR mod	Myeloid diff MLP	Exocytosis inh	ABCB6 inh MLPCN	Myeloid diff CP1	GFP autofluor
Cc1nc2cc(NS(=O)(=O)c3ccc(Br)cc3)ccc2n1C	-24	1	0	i	0	93	.	.
CCCCCCn1cc(CN2CC(N(C)C)CS2(=O)=O)nn1 (centres undefined)	.	.	4	i	-15	102	.	.
O=C(COC(=O)CCC(=O)c1ccc(Cl)cc1)NCc1ccco1	15	3	-12	i	5	99	.	.
CCCN1/C(=C2/SC(=S)N(CC)C2=O)C=Cc2ccccc21	-9	2	3	i	3	95	.	.
O=[N+]([O-])c1cc(-c2ccc(C(=S)N3CCOCC3)o2)ccc1Cl	-8	-7	-8	+	35	102	i	0
O=C(NCCc1ccccc1)C1CCCN1C(=O)Nc1ccc(F)cc1 (centres undefined)	28	-3	0	+	-1	102	i	0
O=C(NCC(=O)N1CC=C(c2ccccc2)CC1)c1ccc(OC(F)F)cc1	25	-1	-1	i	2	84	i	1
CCOc1c(Cl)cc(CNCC(O)c2ccccc2)cc1OC (centres undefined)	1	16	0	i	-1	92	.	.
O=P(c1ccccc1)(c1ccccc1)C(O)c1cccs1 (centres undefined)	.	.	-5	i	-1	108	.	.
Cc1ccc(S(=O)(=O)CCSc2nc(C)cc(C)c2C#N)cc1	12	-8	3	+	-2	99	i	0
COc1cc2c(cc1OC)C(=O)C(c1ccc3c(c1)OCO3)CC2 (centres undefined)	.	.	3	i	0	99	.	.
O=C(N/N=C/c1ccc([N+](=O)[O-])s1)C(O)c1ccccc1 (centres undefined)	23	-4	6	i	8	104	.	.
CCOC(=O)c1cc2c(c(-c3ccccc3)n1)[C@@H](CCO)N(S(=O)(=O)C(C)(C)C)C2	13	-4	4	i	-3	104	i	1
